Key:
A498 [1] = test: Growth inhibition of human A498 cells assessed as cell growth at 10^-7 M incubated for 48 hrs by sulforhodamine B assay relative to control; format: functional; conditions: A498, 48 h, read-out: Activity
UACC-257 = test: Growth inhibition of human UACC257 cells assessed as cell growth at 10^-8 M incubated for 48 hrs by sulforhodamine B assay relative to control; format: functional; conditions: UACC-257, 48 h, read-out: Activity
SN12C = test: Growth inhibition of human SN12C cells assessed as cell growth at 10^-7 M incubated for 48 hrs by sulforhodamine B assay relative to control; format: functional; conditions: read-out: Activity
A498 [2] = test: Growth inhibition of human A498 cells assessed as cell growth at 10^-6 M incubated for 48 hrs by sulforhodamine B assay relative to control; format: functional; conditions: A498, 48 h, read-out: Activity
[3] = Antiproliferative activity against HMVEC-d cells after 4 days by Coulter counter method; format: cell-based; conditions: Homo sapiens, 96 h
In short: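 Primary HUVEC, primary HMVEC-d and the HMEC-1 line seeded at 20,000 cells/well in gelatin-coated plates in EC growth medium (EGM2). After overnight incubation, 5-fold compound dilutions added. Cells proliferated four days with compound, then trypsinized and counted by Coulter counter to derive IC₅₀.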

EKVX = test: Growth inhibition of human EKVX cells assessed as cell growth at 10^-6 M incubated for 48 hrs by sulforhodamine B assay relative to control; format: functional; conditions: read-out: Activity
OVCAR-4 = test: Cytotoxicity against human OVCAR4 cells after 48 hrs by SRB assay; format: functional; conditions: OVCAR-4, 48 h
HL-60(TB) [4] = test: Growth inhibition of human HL-60(TB) cells assessed as cell growth at 10^-7 M incubated for 48 hrs by sulforhodamine B assay relative to control; format: functional; conditions: HL-60, 48 h, read-out: Activity
HL-60(TB) [5] = test: Cytotoxicity against human HL-60(TB) cells after 48 hrs by SRB assay; format: functional; conditions: HL-60, 48 h
IGROV-1 = test: Cytotoxicity against human IGROV1 cells after 48 hrs by SRB assay; format: functional; conditions: IGROV-1, 48 h
NCI-H460 = test: Growth inhibition of human NCI-H460 cells assessed as cell growth at 10^-8 M incubated for 48 hrs by sulforhodamine B assay relative to control; format: functional; conditions: NCI-H460, 48 h, read-out: Activity
K562 [6] = test: Cytotoxicity against human K562 cells after 48 hrs by SRB assay; format: functional; conditions: K562, 48 h
MDA-MB-435 = test: Growth inhibition of human MDA-MB-435 cells assessed as cell growth at 10^-5 M incubated for 48 hrs by sulforhodamine B assay relative to control; format: functional; conditions: MDA-MB-435, 48 h, read-out: Activity
HOP-62 = test: Growth inhibition of human HOP62 cells assessed as cell growth at 10^-7 M incubated for 48 hrs by sulforhodamine B assay relative to control; format: functional; conditions: HOP-62, 48 h, read-out: Activity
SNB-19 = test: Cytotoxicity against human SNB19 cells after 48 hrs by SRB assay; format: functional; conditions: SNB-19, 48 h
KM12 = test: Growth inhibition of human KM12 cells assessed as cell growth at 10^-7 M incubated for 48 hrs by sulforhodamine B assay relative to control; format: functional; conditions: KM12, 48 h, read-out: Activity
OVCAR-3 = test: Growth inhibition of human OVCAR3 cells assessed as cell growth at 10^-6 M incubated for 48 hrs by sulforhodamine B assay relative to control; format: functional; conditions: OVCAR-3, 48 h, read-out: Activity
A549 = test: Growth inhibition of human A549/ATCC cells assessed as cell growth at 10^-8 M incubated for 48 hrs by sulforhodamine B assay relative to control; format: functional; conditions: A549, 48 h, read-out: Activity
K562 [7] = test: Growth inhibition of human K562 cells assessed as cell growth at 10^-6 M incubated for 48 hrs by sulforhodamine B assay relative to control; format: functional; conditions: K562, 48 h, read-out: Activity
M14 = test: Growth inhibition of human M14 cells assessed as cell growth at 10^-7 M incubated for 48 hrs by sulforhodamine B assay relative to control; format: functional; conditions: M14, 48 h, read-out: Activity
NCI-H522 = test: Cytotoxicity against human NCI-H522 cells after 48 hrs by SRB assay; format: functional; conditions: NCI-H522, 48 h
MOLT-4 = test: Growth inhibition of human MOLT4 cells assessed as cell growth at 10^-7 M incubated for 48 hrs by sulforhodamine B assay relative to control; format: functional; conditions: MOLT-4, 48 h, read-out: Activity
MDA-MB-231 = test: Cytotoxicity against human MDA-MB-231 cells after 48 hrs by SRB assay; format: functional; conditions: MDA-MB-231, 48 h
HOP-92 = test: Cytotoxicity against human HOP92 cells after 48 hrs by SRB assay; format: functional; conditions: HOP-92, 48 h
SW-620 [8] = test: Growth inhibition of human SW620 cells assessed as cell growth at 10^-6 M incubated for 48 hrs by sulforhodamine B assay relative to control; format: functional; conditions: SW-620, 48 h, read-out: Activity
SW-620 [9] = test: Cytotoxicity against human SW620 cells after 48 hrs by SRB assay; format: functional; conditions: SW-620, 48 h
SF-268 = test: Growth inhibition of human SF268 cells assessed as cell growth at 10^-7 M incubated for 48 hrs by sulforhodamine B assay relative to control; format: functional; conditions: SF-268, 48 h, read-out: Activity
[10] = read-out: LC50 (the source's name)
[11] = read-out: pLC50 (the source's name) (converted)

C#C[C@@]1(O)[C@@H](CO)O[C@@H](n2cc(Cl)c3c(N)ncnc32)[C@@H]1O
growth at 0.1 µM (A498 [1]): 105 to 111%
growth at 0.01 µM (UACC-257): 87 to 100%
growth at 0.1 µM (SN12C): 53 to 72%
growth at 1 µM (A498 [2]): -63%
IC50 [3]: < 1.28 nM
growth at 1 µM (EKVX): 10%
GI50 (OVCAR-4; read-out: GI50): 292 to 358 nM
CC50 (OVCAR-4; [10]): > 100000 nM
TGI (OVCAR-4; read-out: TGI): 1980 to 5620 nM
growth at 0.1 µM (HL-60(TB) [4]): 19 to 47%
GI50 (HL-60(TB) [5]; read-out: GI50): 34.1 to 84 nM
TGI (HL-60(TB) [5]; read-out: TGI): 197 to 317 nM
CC50 (HL-60(TB) [5]; [11]): > 100000 nM
GI50 (IGROV-1; read-out: GI50): 123 to 145 nM
CC50 (IGROV-1; [10]): > 100000 nM
TGI (IGROV-1; read-out: TGI): 475 nM
TGI (IGROV-1; read-out: pTGI (converted)): 479 nM
growth at 0.01 µM (NCI-H460): 45 to 96%
GI50 (K562 [6]; read-out: GI50): 78.1 to 126 nM
TGI (K562 [6]; read-out: TGI): > 100000 nM
CC50 (K562 [6]; [11]): > 100000 nM
TGI (K562 [6]; read-out: pTGI): > 100000 nM
growth at 10 µM (MDA-MB-435): -65%
growth at 0.1 µM (HOP-62): 74 to 86%
GI50 (SNB-19; read-out: GI50): 21 to 204 nM
TGI (SNB-19; read-out: TGI): 294 nM
CC50 (SNB-19; [11]): > 100000 nM
TGI (SNB-19; read-out: pTGI (converted)): 295 nM
growth at 0.1 µM (KM12): 55 to 60%
growth at 1 µM (OVCAR-3): 5 to 7%
growth at 0.01 µM (A549): 98 to 105%
growth at 1 µM (K562 [7]): 7%
growth at 0.1 µM (M14): 69 to 79%
GI50 (NCI-H522; read-out: GI50): 81.6 to 134 nM
TGI (NCI-H522; read-out: TGI): 276 to 455 nM
CC50 (NCI-H522; [11]): > 100000 nM
growth at 0.1 µM (MOLT-4): 62 to 67%
GI50 (MDA-MB-231; read-out: GI50): 148 to 193 nM
CC50 (MDA-MB-231; [10]): > 100000 nM
TGI (MDA-MB-231; read-out: TGI): 893 to 1010 nM
GI50 (HOP-92; read-out: GI50): 433 to 476 nM
CC50 (HOP-92; [10]): > 100000 nM
TGI (HOP-92; read-out: TGI): 3330 to 3740 nM
growth at 1 µM (SW-620 [8]): 2 to 7%
GI50 (SW-620 [9]; read-out: GI50): 51.3 to 98 nM
TGI (SW-620 [9]; read-out: TGI): > 100000 nM
CC50 (SW-620 [9]; [11]): > 100000 nM
growth at 0.1 µM (SF-268): 77 to 80%

From ChEMBL document CHEMBL4270599, “Synthesis of a 3'-C-ethynyl-β-d-ribofuranose purine nucleoside library: Discovery of C7-deazapurine analogs as potent antiproliferative nucleosides” (Eur J Med Chem, 2018)
